Here are results for five molecules from ChEMBL document CHEMBL1130822, “Synthesis and biological evaluation of new tetrahydronaphthalene derivatives as thromboxane receptor antagonists” (Bioorg Med Chem Lett, 1998).

The species entered for one test is Cavia porcellus. The experiment in a line: Compound was tested for inhibition of U-46,619 induced increase in tracheal pressure of guinea pigs. The class given is functional, Trachea. Particulars: for ED50: Cavia porcellus, Trachea, read-out: ID50. Put shortly:
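Compound given i.v. to guinea pigs; tracheal pressure rise evoked with U46619 by the Konzett–Rossler technique; ID50 expressed in μg/kg.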

The species named for a further test is Homo sapiens. As to the kind of experiment: Compound was tested for inhibition of U-46,619 induced aggregation of human platelets. The class given is functional. The procedure, abridged:
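Human platelet-rich plasma aggregated with the TP-receptor agonist U46619, with and without compound; inhibition of aggregation measured and IC50 expressed in μM.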

A further test is filed under the species Oryctolagus cuniculus. The experiment in a line: Compound was tested for inhibition of U-46,619 induced contraction of isolated rabbit saphenous vein. Format: functional. Particulars: for Kb: Oryctolagus cuniculus, Saphenous vein, read-out: pA2 (converted). Put shortly:
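Isolated rabbit saphenous vein rings contracted with increasing U46619 concentrations in the absence or presence of compound; antagonism quantified as pA2 values.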

Take `O=C(O)CC/C=C\C[C@@H]1CO[C@H](c2ccccc2Cl)O[C@@H]1c1ccccc1O`: the ED50 in the test filed under Cavia porcellus is 0.0007 mg/kg. The molecule also displayed an IC50 in the test filed under Homo sapiens (Homo sapiens) of 13 nM. In the test filed under Oryctolagus cuniculus, the Kb is 2.51 nM.

For `O=C(O)CCn1c2c(c3ccccc31)CC(NS(=O)(=O)c1ccc(F)cc1)CC2` (single isomer, unassigned) [RAMATROBAN], the ED50 in the test listed under Cavia porcellus is 0.017 mg/kg. Besides, the IC50 in the test listed under Homo sapiens (Homo sapiens) worked out at 380 nM. The Kb in the test listed under Oryctolagus cuniculus was 12.6 nM.

As to `Cc1ccc2c(c1CCC(=O)O)CCC(NS(=O)(=O)c1ccc(Cl)cc1)C2` (stereo in doubt), the ID50 in the test listed under Cavia porcellus was 0.035 mg/kg. The molecule also showed an IC50 in the test listed under Homo sapiens of 230 nM.

Consider `Cc1ccc2c(c1CCC(=O)O)CCC(NS(=O)(=O)c1ccc(Cl)cc1)C2` (stereo in doubt; 2a (l)), for which the ID50 in the test filed under Cavia porcellus is 0.015 mg/kg. In the test filed under Homo sapiens, this molecule yielded a 50% inhibitory concentration (IC50) of 780 nM. The pA2 in the test filed under Oryctolagus cuniculus is 8.2.

Turning to `Cc1ccc2c(c1CCC(=O)O)CCC(NS(=O)(=O)c1ccc(Cl)cc1)C2` (stereo in doubt; 2a), in the test listed under Cavia porcellus, the ID50 was found to be 0.031 mg/kg. The IC50 in the test filed under Homo sapiens came to 330 nM. Moreover, in the test filed under Oryctolagus cuniculus, the pA2 stood at 8.9.

One may read the IC50 as the point on the concentration scale where inhibition reaches its midpoint. Read a low IC50 as higher potency. In general, pA2 refers to the negative logarithm of the molar antagonist concentration that doubles the agonist concentration needed for the same response.
